ChEMBL document CHEMBL1124568, “2,4-Diamino-5-benzylpyrimidines as antibacterial agents. 13. Some alkenyl derivatives with high in vitro activity against anaerobic organisms” (J Med Chem, 1989)
In brackets after ≈: the same amount, converted by molar mass.

Legend:
Klebsiella pneumoniae [1] = assay: Antibacterial (Klebsiella pneumoniae CN3632) activity compared to trimethoprim.; assay type: functional
Summary of the method: (§1)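 Each MIC is divided by the MIC of trimethoprim run alongside. Serial dilutions were normally 0.1, 0.3, 1, 3, 10, etc., and occasionally 1, 5 and 10. For E. coli the value is the average over six strains.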

[2] = Antibacterial (Salmonella typhi CN512) activity compared to trimethoprim.; assay type: functional, salmonella typhosa
Clostridium perfringens = assay: Ratio of antibacterial (Clostridium perfringens) activities compared to that of trimethoprim and metronidazole; assay type: functional
Proteus vulgaris [3] = assay: Antibacterial (Proteus vulgaris CN329) activity compared to trimethoprim.; assay type: functional; summary of the method: as §1
Clostridioides difficile = assay: Ratio of antibacterial (Clostridium difficile) activities compared to that of trimethoprim and metronidazole; assay type: functional
Shigella dysenteriae [4] = assay: (§2) Ratio of antibacterial (Shigella dysentariae CN513) activities of compound and trimethoprim
[5] = Half-life in dogs Plasma; assay type: ADME, organism-based, Canis lupus familiaris; details: dog
Summary of the method: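 Two fasted (18 h) male beagles received 5 mg/kg […] (free base), co-dosed with 5 mg/kg trimethoprim in propylene glycol. Jugular plasma was sampled from 0.17 to 24 h. Drug was extracted, separated by TLC and read by fluorescence densitometry. t1/2 came from least-squares linear regression of the postabsorption segment of the plasma curve.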

Escherichia coli [6] = assay: Antibacterial (Escherichia coli) activity compared to trimethoprim.; assay type: functional; summary of the method: as §1
Pasteurella multocida = assay: Antibacterial (Pasteurella multocides ATCC 6587) activity compared to trimethoprim.; assay type: functional; summary of the method: as §1
Streptococcus pyogenes [7] = assay: Antibacterial ([…] CN10) activity compared to trimethoprim.; assay type: functional; summary of the method: as §1
Klebsiella aerogenes [8] = assay: Antibacterial (Enterobacter aerogenes 2201/86) activity compared to trimethoprim.; assay type: functional; summary of the method: as §1
Phocaeicola vulgatus = assay: Ratio of antibacterial (Bacteroides vulgatus) activities compared to that of trimethoprim and metronidazole; assay type: functional
Fusobacterium nucleatum = assay: Ratio of antibacterial (Fusobacterium nucleatum) activities compared to that of trimethoprim and metronidazole; assay type: functional
Staphylococcus aureus [9] = assay: Antibacterial (Staphylococcus aureus CN491) activity compared to trimethoprim.; assay type: functional; summary of the method: as §1
[10] = system: Bacteroides thetaiotaomicron; assay: Ratio of antibacterial (Bacteroides thetaiotaomicron) activities compared to that of trimethoprim and metronidazole; assay type: functional
[11] = target: Bifunctional dihydrofolate reductase-thymidylate synthase (Plasmodium berghei str. ANKA, UniProt Q27713); assay: In vitro inhibition of dihydrofolate reductase of Plasmodium berghei; details: read-out: I50
Bifunctional dihydrofolate reductase-thymidylate synthase, sequence (Q27713 whole entry): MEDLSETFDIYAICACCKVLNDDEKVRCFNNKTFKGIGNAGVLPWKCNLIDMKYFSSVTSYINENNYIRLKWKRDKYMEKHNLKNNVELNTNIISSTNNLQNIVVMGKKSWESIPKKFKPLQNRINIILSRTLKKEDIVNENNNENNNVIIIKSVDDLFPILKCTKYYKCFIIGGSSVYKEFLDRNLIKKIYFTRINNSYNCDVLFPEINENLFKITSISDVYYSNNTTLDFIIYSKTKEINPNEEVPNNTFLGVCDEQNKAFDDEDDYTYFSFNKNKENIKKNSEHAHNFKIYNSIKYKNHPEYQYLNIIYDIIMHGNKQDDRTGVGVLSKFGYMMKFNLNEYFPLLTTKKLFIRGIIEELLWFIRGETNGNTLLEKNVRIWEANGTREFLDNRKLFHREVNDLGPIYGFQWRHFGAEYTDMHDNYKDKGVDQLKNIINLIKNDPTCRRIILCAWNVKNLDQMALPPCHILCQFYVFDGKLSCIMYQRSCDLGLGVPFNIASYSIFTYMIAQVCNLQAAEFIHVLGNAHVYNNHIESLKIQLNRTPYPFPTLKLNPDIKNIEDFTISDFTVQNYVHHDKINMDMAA

Streptococcus pyogenes [12] = assay: Ratio of antibacterial (Streptococcus pyogenes CN10) activities of compound and trimethoprim
Klebsiella pneumoniae [13] = assay: Ratio of antibacterial (Klebsiella pneumoniae CN3632) activities of compound and trimethoprim; assay type: functional; summary of the method: as §1
Shigella dysenteriae [14] = assay: as §2; assay type: functional
Proteus vulgaris [15] = assay: Ratio of antibacterial (Proteus vulgaris CN329) activities of compound and trimethoprim; assay type: functional; summary of the method: as §1
Dihydrofolate reductase [16] = target: T1, Dihydrofolate reductase (Rattus norvegicus, UniProt Q920D2); assay: In vitro inhibition of rat liver dihydrofolate reductase.; details: read-out: I50
T1 sequence (Q920D2 whole entry): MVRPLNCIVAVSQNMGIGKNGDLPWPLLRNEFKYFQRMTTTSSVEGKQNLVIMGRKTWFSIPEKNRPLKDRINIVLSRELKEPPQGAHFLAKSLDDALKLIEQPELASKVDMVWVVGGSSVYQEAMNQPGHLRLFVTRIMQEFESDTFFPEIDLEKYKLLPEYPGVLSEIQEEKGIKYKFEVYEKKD

Klebsiella aerogenes [17] = assay: Ratio of antibacterial (Enterobacter aerogenes, 2201/86) activities of compound and trimethoprim; assay type: functional; summary of the method: as §1
Staphylococcus aureus [18] = assay: Ratio of antibacterial (Staphylococcus aureus CN491) activities of compound and trimethoprim; assay type: functional; summary of the method: as §1
Salmonella = assay: Ratio of antibacterial (Salmonella typhi CN512) activities of compound and trimethoprim; assay type: functional, salmonella typhosa
Dihydrofolate reductase [19] = target: T2, Dihydrofolate reductase (Escherichia coli, UniProt P0ABQ4); assay: In vitro inhibition of dihydrofolate reductase of Escherichia coli; details: read-out: I50
T2 sequence (P0ABQ4 whole entry): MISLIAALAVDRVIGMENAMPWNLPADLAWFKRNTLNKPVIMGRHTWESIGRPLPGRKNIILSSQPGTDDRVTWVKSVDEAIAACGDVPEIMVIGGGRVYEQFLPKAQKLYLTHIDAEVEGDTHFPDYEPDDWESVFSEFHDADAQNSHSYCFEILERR
Summary of the method: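 The E. coli DHFR assay contained 1 nM enzyme, with the lower limit for I50 arbitrarily set at 2 nM. I50 was estimated from plots of % inhibition of steady-state velocity vs log inhibitor concentration.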

Escherichia coli [20] = assay: Ratio of antibacterial (Escherichia coli CN314) activities of compound and trimethoprim; assay type: functional
Dihydrofolate reductase [21] = target: T2, Dihydrofolate reductase; assay: Antibacterial activity against Escherichia coli DHFR
Summary of the method: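 E. coli DHFR assay with 1 nM enzyme. I50 is the inhibitor concentration that halves the standard-assay velocity. […] Apparent Ki for some inhibitors was obtained by the Henderson method.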

Shigella flexneri = assay: Antibacterial (Shigella flexneri CN6007) activity compared to trimethoprim.; assay type: functional; summary of the method: as §1
[22] = system: Mycolicibacterium smegmatis; assay: Antibacterial (Mycobacterium smegmatis S3254) activity compared to trimethoprim.; assay type: functional; summary of the method: as §1
Dihydrofolate reductase [23] = target: Dihydrofolate reductase (Staphylococcus aureus, UniProt P0A017); assay: Antibacterial activity against Staphylococcus aureus DHFR
Dihydrofolate reductase (Staphylococcus aureus, UniProt P0A017), sequence (P0A017 whole entry): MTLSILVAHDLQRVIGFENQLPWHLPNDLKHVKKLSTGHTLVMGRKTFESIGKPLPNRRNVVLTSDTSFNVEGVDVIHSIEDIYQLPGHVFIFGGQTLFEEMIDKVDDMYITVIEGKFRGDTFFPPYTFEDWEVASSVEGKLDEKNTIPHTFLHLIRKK
Summary of the method: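 S. aureus (strain S8862) DHFR was partially purified by ammonium sulfate fractionation and gel filtration. The assay used 0.1 M imidazole chloride pH 6.4, 12 mM mercaptoethanol, 60 µM NADPH and 45 µM dihydrofolate at 30 °C, read at 340 nm. Enzyme, NADPH and inhibitor were preincubated 2 min before dihydrofolate was added. I50 came from % inhibition vs log[inhibitor] plots of steady-state velocities.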

Serratia marcescens = assay: Antibacterial (Serratia marcescens CN2398) activity compared to trimethoprim.; assay type: functional; summary of the method: as §1

Row | SMILES | MIC (Klebsiella pneumoniae [1]) [µg/mL] | MIC [2] [µg/mL] | MIC (Clostridium perfringens) [µg/mL] | MIC (Proteus vulgaris [3]) [µg/mL] | MIC (Clostridioides difficile) [µg/mL] | MIC (Escherichia coli [6]) [µg/mL] | MIC (Pasteurella multocida) [µg/mL] | MIC (Streptococcus pyogenes [7]) [µg/mL] | MIC (Klebsiella aerogenes [8]) [µg/mL] | IC50 [11] [µM] | MIC (Streptococcus pyogenes [12]) [µg/mL] | MIC (Klebsiella pneumoniae [13]) [µg/mL] | MIC (Shigella dysenteriae [14]) [µg/mL] | MIC (Proteus vulgaris [15]) [µg/mL] | IC50 (Dihydrofolate reductase [16]) [µM] | MIC (Klebsiella aerogenes [17]) [µg/mL] | MIC (Staphylococcus aureus [18]) [µg/mL] | MIC (Salmonella) [µg/mL] | IC50 (Dihydrofolate reductase [19]) [µM] | MIC (Escherichia coli [20]) [µg/mL] | further results
1 | COc1cc(Cc2cnc(N)nc2N)cc(OC)c1OC [TRIMETHOPRIM] | 1 (≈ 3.44 µM) | 1 (≈ 3.44 µM) | > 25 | 1 (≈ 3.44 µM) | > 25 | 1 (≈ 3.44 µM) | 1 (≈ 3.44 µM) | 1 (≈ 3.44 µM) | 1 (≈ 3.44 µM) | – | – | – | – | – | – | – | – | – | – | – | MIC (Shigella dysenteriae [4]): 1 µg/mL; half-life [5]: 3.44 h; MIC (Phocaeicola vulgatus): 6.2 µg/mL; MIC (Fusobacterium nucleatum): 0.8 µg/mL; MIC (Staphylococcus aureus [9]): 1 µg/mL (≈ 3.44 µM); MIC [10]: 12.5 µg/mL
2 | CCCc1cc(Cc2cnc(N)nc2N)cc2c1OC(C)C2 (stereo unspecified) | – | – | – | – | – | – | – | – | – | 0.093 | 1 | 100 | 30 | 30 | 6.25 | 100 | 1 | 100 | 0.021 | 30 | –
3 | CCCc1cc(Cc2cnc(N)nc2N)cc2c1OC(C)(C)C2 | – | – | – | – | – | – | – | – | – | 0.24 | 3 | 100 | 300 | 100 | 9.9 | 100 | 3 | 300 | 0.28 | 100 | –
4 | CCc1cc(Cc2cnc(N)nc2N)cc2c1OC(C)C2 (stereo unspecified) | – | – | – | – | – | – | – | – | – | 0.1 | 1 | 30 | 30 | 30 | 11 | 30 | 1 | 30 | 0.019 | 30 | –
5 | CCCc1cc(Cc2cnc(N)nc2N)cc(CCC)c1O | – | – | – | – | – | – | – | – | – | – | – | – | – | – | – | – | – | – | – | – | Ki (Dihydrofolate reductase [21]): 0.0017 µM
6 | C=CCc1cc(Cc2cnc(N)nc2N)cc(CC=C)c1OC | > 10 | 100 (≈ 322 µM) | 25 | 100 (≈ 322 µM) | > 25 | 72 (≈ 232 µM) | 20 (≈ 64.4 µM) | 1 (≈ 3.22 µM) | 100 (≈ 322 µM) | – | – | – | – | – | 18 | – | – | – | – | – | MIC (Shigella flexneri): 100 µg/mL (≈ 322 µM); MIC (Phocaeicola vulgatus): 0.2 µg/mL; MIC (Fusobacterium nucleatum): 0.8 µg/mL; MIC (Staphylococcus aureus [9]): 5 µg/mL (≈ 16.1 µM); MIC [10]: 0.2 µg/mL; MIC [22]: 10 µg/mL (≈ 32.2 µM); Ki (Dihydrofolate reductase [23]): 0.0021 µM; MIC (Serratia marcescens): > 10 µg/mL
7 | CCCc1cc(Cc2cnc(N)nc2N)cc2c1OC(C)C2C (stereo unspecified) | – | – | – | – | – | – | – | – | – | 0.012 | 1 | 100 | 100 | 100 | 2.04 | 30 | 1 | 100 | 0.013 | 30 | –
8 | C=CCc1cc(Cc2cnc(N)nc2N)cc(CCC)c1OC | 100 (≈ 320 µM) | 100 (≈ 320 µM) | 12.5 | > 50 | 25 | 38 (≈ 122 µM) | 10 (≈ 32 µM) | 2 (≈ 6.4 µM) | 100 (≈ 320 µM) | – | – | – | – | – | 15 | – | – | – | – | – | Ki (Dihydrofolate reductase [21]): 0.0016 µM; MIC (Shigella flexneri): 100 µg/mL (≈ 320 µM); MIC (Phocaeicola vulgatus): 0.2 µg/mL; MIC (Fusobacterium nucleatum): 0.8 µg/mL; MIC (Staphylococcus aureus [9]): 1 µg/mL (≈ 3.2 µM); MIC [10]: 0.1 µg/mL; MIC [22]: 0.5 µg/mL (≈ 1.6 µM); MIC (Serratia marcescens): > 10 µg/mL
